Key:
[1] = system: LNCaP; assay: Cytotoxicity against human LNCAP cells after 72 hrs by XTT assay; format: functional, cell-based; details: 24 h, in the assay text read “after 24 hrs” for “after 72 hrs”
Method in brief: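 Prostate cancer cells in RPMI-1640 with 10% FBS, 37 °C, 5% CO2, grown to 70–80% confluence and treated at 0.1–100 µM for 24, 48 and 72 h. XTT labeling for 4 h at 37 °C, absorbance 450 nm (reference 650 nm) against control wells. IC50 derived from the mean of eight wells; taxol and cisplatin served as positive controls.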

[2] = system: DU-145; assay: Cytotoxicity against human DU145 cells after 72 hrs by XTT assay; format: functional, cell-based; details: DU-145, 24 h, in the assay text read “after 24 hrs” for “after 72 hrs”

Row | Compound | IC50 [1] | IC50 [2]
1 | C=C1C=C(C(CCCCCCCCCCCCCCCCCCC)OC)C(=O)O1 (centres undefined) [TENUIFOLIDE B] | 22.2 µM | 246 µM
2 | COc1ccc2c(c1)CC=C(CO)c1cc3c(cc1-2)OCO3 [TENUIFOLIN] | 223 µM | > 500 µM

Source: ChEMBL document CHEMBL1154279, “Cytotoxic compounds from the stems of Cinnamomum tenuifolium” (J Nat Prod, 2009)
